Screens deposited in PubChem BioAssay by Broad Institute.
Sampled rows, rich in hits. Any-hit rate of the full collection: about 5.8%.
T cruzi growth – inhibitors of T. cruzi proliferation | T. cruzi beta-gal in NIH3T3, GalScreen luminescence, 90 h | inhibition, % at 8.34 µM | hit rate 5.9% among 77,000 | AID 624255;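 active = mean inhibition above about 93%, with at least 55% of replicates each passing it, limit read from the data, passing the limit was not always enough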
IDH1 R132H inh – inhibitors of human IDH1 R132H; O75874; IDH1 R132H reductase, diaphorase/resazurin fluorescence, 60 min; inhibition, % at 10 µM; hit rate 0.18% among 70,000; AID 624101; in the data active = inhibition above about 34%;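 also: 0% = DMSO and 100% = no enzyme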
Target sequence (O75874 whole entry R132H): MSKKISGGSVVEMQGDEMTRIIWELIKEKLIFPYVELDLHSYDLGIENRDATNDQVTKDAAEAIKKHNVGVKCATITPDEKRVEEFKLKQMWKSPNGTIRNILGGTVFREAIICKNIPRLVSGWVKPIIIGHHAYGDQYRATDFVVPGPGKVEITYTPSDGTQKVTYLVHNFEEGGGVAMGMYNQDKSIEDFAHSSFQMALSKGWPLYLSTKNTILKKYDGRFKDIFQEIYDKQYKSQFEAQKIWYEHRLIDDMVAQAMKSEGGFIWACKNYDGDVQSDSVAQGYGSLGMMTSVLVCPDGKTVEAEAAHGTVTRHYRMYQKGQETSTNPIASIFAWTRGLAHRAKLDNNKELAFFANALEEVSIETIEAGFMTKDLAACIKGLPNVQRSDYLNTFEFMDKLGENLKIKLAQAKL
Pf Dd2 growth – inhibitors of Plasmodium falciparum Dd2 growth. activity change, % at 10 µM. AID 1159554. P. falciparum Dd2 growth, SYBR Green, 72 h; active compounds read low. hit rate 2.3% among 94,000; in the data active = activity change below about -80%
KDM4C inh – KDM4C (human) demethylase inhibition; hit rate 0.15% among 96,000; GST-KDM4C 2-372, H3K9me3 peptide, LANCE TR-FRET; Q9H3R0; inhibition, % at 12.5 µM;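 active = mean replicate inhibition above about 25%, with at least 55% of replicates also reaching it, limit read from the data, passing the limit was not always enough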
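System: N-terminal GST-fused human GASC-1 (KDM4C) fragment, residues 2-372 / Amount: 10 nM GST-KDM4C in enzyme reaction / Also added: H3K9me3 peptide with Fe(II)/2OG / Times: 30 min demethylation and 1 h detection at room temperature / Signal: LANCE TR-FRET / Read-out basis: Fall in 671/618 emission ratio as inhibition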
An asterisk follows results filed as active; ? = inconclusive; · = no result shown; ! = not confirmed by another sample.

SMILES	T cruzi growth	IDH1 R132H inh	Pf Dd2 growth	KDM4C inh
N#C[C@@H]1[C@H](c2ccccc2-c2ccccc2F)[C@H](CO)N1C(=O)C1CC1	·	·	-74	0
CCc1nc(SCC(=O)Nc2ccc(OC)cc2)c2c3c(sc2n1)COC(C)(C)C3	·	2	·	·
C[C@@H]1CN([C@H](C)CO)C(=O)c2cc(NC(=O)Nc3ccc(F)cc3)ccc2O[C@@H](C)CCCCO[C@H]1CN(C)C(=O)Nc1ccc(C(F)(F)F)cc1	83	7	-35	0
CN(C)CCCN1C(=O)C(=O)C(C(=O)c2ccco2)C1c1cccc([N+](=O)[O-])c1 (stereo not given)	·	1	·	·
C[C@@H]1CN([C@H](C)CO)C(=O)Cc2cc(N(C)C)ccc2O[C@@H]1CN(C)Cc1ccc2c(c1)OCO2	-17	-1	30	1
Cc1noc(C)c1NC(=O)Nc1ccc2c(c1)C(=O)N([C@H](C)CO)C[C@H](C)[C@@H](CN(C)S(=O)(=O)c1ccc(Cl)cc1)OCCCC[C@@H](C)O2	3	-2	-11	·
COc1ccc(CN(C)C[C@@H]2Oc3c(NC(=O)c4ccc(-c5nccs5)cc4)cccc3C(=O)N([C@H](C)CO)C[C@H]2C)cc1	16	·	-84*	-1
Cc1c(Br)c([N+](=O)[O-])nn1CC(=O)Nc1cccnc1	·	0	·	·
C/C=C/c1ccc2c(c1)[C@H]1[C@H](CCN1C(=O)c1ccc(F)cc1)[C@H](CO)N2	·	·	-89*	0
C[C@H]1CN([C@@H](C)CO)C(=O)c2cccc(NC(=O)Nc3ccc(C(F)(F)F)cc3)c2O[C@H]1CN(C)S(=O)(=O)c1cccs1	90	1	-18	-1
C[C@@H]1CN([C@H](C)CO)C(=O)c2cccc(NC(=O)c3cnccn3)c2O[C@H]1CN(C)Cc1ccc(C(=O)Nc2ccccc2N)cc1	·	·	-91*	0
O=C(Nc1cccc(F)c1)N[C@@H]1CC[C@@H](CCNS(=O)(=O)c2cccc(Cl)c2)O[C@H]1CO	26	-1	7	-2
C[C@@H]1CN([C@H](C)CO)C(=O)c2cccc(NC(=O)CCCCCC(=O)Nc3ccccc3N)c2O[C@@H]1CN(C)Cc1ccc(Oc2ccccc2)cc1	·	0	-91*	1
CCOC(=O)c1ccccc1NC(=O)COc1ccccc1C	·	0	·	·
CCCN(C)C[C@H]1Oc2cc(C#Cc3cccnc3)ccc2S(=O)(=O)N([C@H](C)CO)C[C@H]1C	41	0	-89*	-2
O=S(=O)(c1cccs1)N1CCCCN2[C@H](CO)[C@@H](c3ccc(Br)cc3)[C@@H]2C1	88	·	12	-2
C[C@@H]1CN([C@H](C)CO)C(=O)c2cc(NS(=O)(=O)c3cccs3)ccc2O[C@@H](C)CCCCO[C@@H]1CN(C)S(=O)(=O)c1ccc(F)cc1	52	2	-89*	2
C[C@H](CO)N1C[C@H](C)[C@@H](CN(C)Cc2ccncc2)Oc2c(NC(=O)c3nc4ccccc4s3)cccc2C1=O	·	35*	-55	-3
COc1ccc(CN(C)C[C@@H]2OCCCC[C@H](C)Oc3ccc(NC(=O)Nc4cccc5ccccc45)cc3C(=O)N([C@H](C)CO)C[C@H]2C)cc1	106	·	-90*	·
C[C@@H]1CN([C@H](C)CO)C(=O)c2cc(NC(=O)NC3CCCCC3)ccc2O[C@@H](C)CCCCO[C@@H]1CN(C)C(=O)Nc1ccc(F)cc1	·	-2	-88*	-2
CC(C)(C)c1ccc(OCC(=O)Nc2cccc(C(=O)O)c2)cc1	·	0	·	·
Cc1noc(C)c1S(=O)(=O)N(C)C[C@H]1OCCCC[C@H](C)Oc2ccc(NS(=O)(=O)c3ccc(Cl)cc3)cc2C(=O)N([C@@H](C)CO)C[C@@H]1C	94	·	-50	1
COC(=O)c1cc(-c2ccccc2)sc1NC(=O)c1cnccn1	·	0	·	·
CCC(=O)N[C@H]1C=C[C@H](CC(=O)NCC2CCCCC2)O[C@@H]1CO	-62	-1	-88*	-1
C[C@@H]1CN([C@H](C)CO)C(=O)c2cc(NC(=O)Nc3ccccc3)ccc2O[C@@H]1CN(C)Cc1ccc(C(=O)Nc2ccccc2N)cc1	36	·	-85*	-2
SMILES	T cruzi growth	IDH1 R132H inh	Pf Dd2 growth	KDM4C inh
O=C1c2ccccc2C(=O)N1Cc1cc(NS(=O)(=O)c2ccccc2)ccc1Cl	·	0	·	·
O=C(NC1CCCC1)N1CCCCN2[C@H](CO)[C@@H](c3ccc(-c4ccccc4)cc3)[C@H]2C1	61	·	1	-3
CO[C@@H]1CN(C)C(=O)c2ccc(NC(=O)c3nc4ccccc4s3)cc2OC[C@H](C)N(Cc2cccnc2)C[C@@H]1C	91	·	-83*	2
C[C@@H]1CN([C@@H](C)CO)C(=O)c2cccc(NC(=O)CCCCCC(=O)Nc3ccccc3N)c2O[C@@H]1CN(C)S(=O)(=O)c1cccs1	·	0	-92*	-1
C[C@@H]1CN([C@H](C)CO)S(=O)(=O)c2ccc(/C=C/c3ccccc3)cc2O[C@H]1CN(C)Cc1cccnc1	·	·	-86*	6
C[C@@H]1CN([C@@H](C)CO)C(=O)c2cc(NC(=O)Nc3ccc(C(F)(F)F)cc3)ccc2O[C@@H](C)CCCCO[C@@H]1CN(C)S(=O)(=O)c1ccccc1	76	·	-44	1
CO[C@@H]1CN(C)C(=O)c2ccc(NC(=O)Nc3c(C)noc3C)cc2OC[C@H](C)N(C)C[C@@H]1C	25	0	17	51*
COc1ccc(CN(C)C[C@@H]2OCCCC[C@H](C)Oc3ccc(NC(=O)Nc4ccc(F)cc4)cc3C(=O)N([C@@H](C)CO)C[C@@H]2C)cc1	73	·	?	1
N#C[C@H]1[C@H](c2ccc(-c3cccc(F)c3)cc2)[C@H](CO)N1C(=O)c1cccnc1	91	·	-91*	-3
COc1cc(OC)c(NC(=O)CCCN2C(=O)c3ccccc3C2=O)cc1Cl	·	0	·	·
CCN1CCOC(CC(=O)Nc2cc(OC)cc(OC)c2)C1=O (stereo not given)	·	0	·	·
O=C(c1ccc2c(c1)OCO2)N1C[C@@H]2N[C@H](C1)C2c1ccc(/C=C/c2ccccc2)cc1 (stereo not given in full)	·	·	-89*!	0
C/C=C/c1ccc([C@H]2[C@@H](CO)N(CC3CCCCC3)[C@H]2CNC(C)C)cc1	·	·	-68	·
COc1ccc(CN(C)C[C@H]2OCCCC[C@@H](C)Oc3ccc(NC(=O)CCCCCC(=O)Nc4ccccc4N)cc3C(=O)N([C@H](C)CO)C[C@@H]2C)cc1	·	·	-83*	1
C[C@@H]1CN([C@@H](C)CO)C(=O)c2cc(NC(=O)C3CCCCC3)ccc2O[C@@H]1CN(C)Cc1ccc(C(=O)Nc2ccccc2N)cc1	75	·	-89*	-2
COc1ccc2c3c([nH]c2c1)[C@@H](CO)N(Cc1ccccc1F)CC31CN(C(=O)C2CCC2)C1	·	·	-92*	-2
C[C@H](CO)N1C[C@H](C)[C@@H](CN(C)C(=O)c2ccccn2)Oc2ncc(Br)cc2C1=O	·	8	15	26*
